# Laboratory results published in ChEMBL document CHEMBL1159071, “Discovery of 4-(5-methyloxazolo[4,5-b]pyridin-2-yl)-1,4-diazabicyclo[3.2.2]nonane (CP-810,123), a novel alpha 7 nicotinic acetylcholine receptor agonist for the treatment of cognitive disorders in schizophrenia: synthesis, SAR development, and in vivo efficacy in cognition models” (J Med Chem, 2010).
# Key:
# [1] = molecular target: Neuronal acetylcholine receptor subunit alpha-7 (Rattus norvegicus, UniProt Q05941); test: Displacement of [125I]BTX from rat alpha7 nicotinic acetylcholine receptor expressed in GH4C1 cells; assay type: cell-based, GH4-C1
# Sequence of Neuronal acetylcholine receptor subunit alpha-7 (Q05941 whole entry): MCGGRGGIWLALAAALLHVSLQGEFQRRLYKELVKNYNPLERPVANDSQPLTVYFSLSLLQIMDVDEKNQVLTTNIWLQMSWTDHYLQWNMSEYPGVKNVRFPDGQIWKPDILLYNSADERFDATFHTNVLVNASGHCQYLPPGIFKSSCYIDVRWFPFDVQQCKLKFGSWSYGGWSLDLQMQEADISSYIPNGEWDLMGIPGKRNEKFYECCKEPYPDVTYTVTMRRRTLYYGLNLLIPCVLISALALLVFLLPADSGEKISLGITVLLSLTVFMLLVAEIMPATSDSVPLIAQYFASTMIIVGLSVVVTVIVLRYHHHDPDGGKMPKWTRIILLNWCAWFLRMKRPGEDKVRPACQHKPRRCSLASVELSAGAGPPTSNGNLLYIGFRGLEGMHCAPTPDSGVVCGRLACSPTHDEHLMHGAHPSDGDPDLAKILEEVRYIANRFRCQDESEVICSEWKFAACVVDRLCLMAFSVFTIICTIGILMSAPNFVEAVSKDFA
# Outline: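 GH4C1 membranes (20 mM HEPES, 118 mM NaCl, 4.5 mM KCl, 2.5 mM CaCl2, 1.2 mM MgSO4, pH 7.5) incubated 2 h at 37 °C with [125I]α-bungarotoxin 0.4 nM final. Nonspecific binding with 1 μM methyllycaconitine; filtration onto PEI-treated GF/B filters. Ki = IC50/(1+[L]/KD); six-point curves in triplicate; geometric mean with 95% CI.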
# [2] = molecular target: Neuronal acetylcholine receptor subunit alpha-7 (Rattus norvegicus) (UniProt Q05941); test: Agonist activity at rat alpha7 nicotinic acetylcholine receptor expressed in Xenopus oocytes assessed as stimulation of channel currents at 32 uM at holding potential of -60/-90 mV by electrophysiology method relative to 50 uM nicotine; assay type: functional, cell-based; details: Oocyte
# Sequence of Neuronal acetylcholine receptor subunit alpha-7 (Rattus norvegicus) (Q05941 whole entry): as above
# Outline: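 Xenopus oocytes defolliculated with collagenase (1.3 mg/mL, 3 h), injected with 10-50 ng rat α7 cRNA, kept in Barth's saline up to 2 weeks. Voltage clamp at -60 or -90 mV; current evoked by compound at 32 μM given as % of the 50 μM nicotine response (set to 100%).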
# [3] = molecular target: T1, 5-hydroxytryptamine receptor 3A (Mus musculus, UniProt P23979); test: Displacement of [3H]LY278584 from mouse 5HT3 receptor expressed in HEK293 cells; assay type: cell-based
# T1 sequence (P23979 whole entry): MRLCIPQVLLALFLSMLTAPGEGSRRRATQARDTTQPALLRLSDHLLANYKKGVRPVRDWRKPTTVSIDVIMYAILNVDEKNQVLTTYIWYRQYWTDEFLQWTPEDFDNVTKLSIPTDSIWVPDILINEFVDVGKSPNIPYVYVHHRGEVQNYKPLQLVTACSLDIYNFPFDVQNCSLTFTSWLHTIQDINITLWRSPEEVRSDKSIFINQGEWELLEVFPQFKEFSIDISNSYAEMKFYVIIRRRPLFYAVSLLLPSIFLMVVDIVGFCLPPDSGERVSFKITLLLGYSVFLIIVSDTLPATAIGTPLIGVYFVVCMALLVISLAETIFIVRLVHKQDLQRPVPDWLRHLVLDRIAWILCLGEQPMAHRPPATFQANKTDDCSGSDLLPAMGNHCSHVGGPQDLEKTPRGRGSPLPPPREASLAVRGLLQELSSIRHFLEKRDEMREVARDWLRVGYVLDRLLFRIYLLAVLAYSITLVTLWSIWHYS
# Outline: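 Mouse 5-HT3A in HEK293 cell homogenate, 20 mM Tris-HCl pH 7.4 with 154 mM NaCl. [3H]LY278584 1 nM final; nonspecific binding with 10 μM ICS205-930; 60 min at 37 °C, then filtration onto PEI-soaked GF/B. Ki by Cheng-Prusoff; mean of three six-point curves in triplicate in one assay; tropisetron standard.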
# [4] = Agonist activity at human alpha7 nAChR/mouse 5HT3 chimeric receptor expressed in SH-EP1 cells assessed as increase in intracellular calcium level; assay type: functional, cell-based
# Outline: (§1)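 α7-5HT3 chimera stably in SH-EP1 cells grown to confluence; loaded with Calcium Green 1 AM (2 μM final) 60 min at 37 °C. Compound added directly; calcium rise read by FLIPR (excitation 488 nm, emission >525 nm).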
# [5] = Agonist activity at human alpha7 nAChR/mouse 5HT3 chimeric receptor expressed in SH-EP1 cells assessed as increase in intracellular calcium level relative to 100 uM nicotine; assay type: functional; outline: as §1
# CHO = test: Toxicity in CHO cells assessed as induction of DNA fragments by in vitro micronucleus assay; assay type: cell-based, Cricetulus griseus; details: chinese hamster
# [6] = molecular target: Voltage-gated inwardly rectifying potassium channel KCNH2 (Homo sapiens, UniProt Q12809)
# Sequence of Voltage-gated inwardly rectifying potassium channel KCNH2 (Q12809 whole entry): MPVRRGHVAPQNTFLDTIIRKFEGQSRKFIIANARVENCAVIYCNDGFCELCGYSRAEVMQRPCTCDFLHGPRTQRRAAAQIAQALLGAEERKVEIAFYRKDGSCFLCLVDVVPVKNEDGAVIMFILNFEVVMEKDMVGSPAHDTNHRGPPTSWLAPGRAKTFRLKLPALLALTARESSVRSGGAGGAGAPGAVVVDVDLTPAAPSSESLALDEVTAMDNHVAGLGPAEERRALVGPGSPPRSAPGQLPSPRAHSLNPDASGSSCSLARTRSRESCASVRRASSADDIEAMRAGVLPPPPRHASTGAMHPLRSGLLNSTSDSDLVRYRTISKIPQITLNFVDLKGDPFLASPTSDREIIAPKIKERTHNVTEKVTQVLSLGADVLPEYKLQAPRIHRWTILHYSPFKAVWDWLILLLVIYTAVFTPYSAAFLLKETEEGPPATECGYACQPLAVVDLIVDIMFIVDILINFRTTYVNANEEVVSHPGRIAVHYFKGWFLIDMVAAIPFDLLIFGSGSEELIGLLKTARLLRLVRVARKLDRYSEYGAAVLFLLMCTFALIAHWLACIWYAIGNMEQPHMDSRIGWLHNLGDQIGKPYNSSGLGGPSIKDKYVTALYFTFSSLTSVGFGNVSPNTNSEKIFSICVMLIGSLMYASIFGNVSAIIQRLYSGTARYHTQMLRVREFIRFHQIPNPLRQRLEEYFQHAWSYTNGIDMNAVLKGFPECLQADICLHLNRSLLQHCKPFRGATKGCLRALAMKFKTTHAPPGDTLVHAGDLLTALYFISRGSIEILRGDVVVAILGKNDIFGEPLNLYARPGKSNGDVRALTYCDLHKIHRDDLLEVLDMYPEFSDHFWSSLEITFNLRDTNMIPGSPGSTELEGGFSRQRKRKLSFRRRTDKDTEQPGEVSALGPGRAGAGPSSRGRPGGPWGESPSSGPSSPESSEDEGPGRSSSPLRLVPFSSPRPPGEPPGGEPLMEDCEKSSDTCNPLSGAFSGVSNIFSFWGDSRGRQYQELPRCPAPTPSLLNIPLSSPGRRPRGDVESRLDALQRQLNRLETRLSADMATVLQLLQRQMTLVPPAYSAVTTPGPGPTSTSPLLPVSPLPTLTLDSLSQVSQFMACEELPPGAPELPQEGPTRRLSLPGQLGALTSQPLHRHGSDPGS
# [7] = molecular target: T2, 5-hydroxytryptamine receptor 3A (Homo sapiens, UniProt P46098); test: […] at human 5HT3 receptor expressed in human skin epithelial cells assessed as stimulation of calcium flux by FLIPR assay; assay type: functional, cell-based, Epithelial cell
# T2 sequence (P46098 whole entry): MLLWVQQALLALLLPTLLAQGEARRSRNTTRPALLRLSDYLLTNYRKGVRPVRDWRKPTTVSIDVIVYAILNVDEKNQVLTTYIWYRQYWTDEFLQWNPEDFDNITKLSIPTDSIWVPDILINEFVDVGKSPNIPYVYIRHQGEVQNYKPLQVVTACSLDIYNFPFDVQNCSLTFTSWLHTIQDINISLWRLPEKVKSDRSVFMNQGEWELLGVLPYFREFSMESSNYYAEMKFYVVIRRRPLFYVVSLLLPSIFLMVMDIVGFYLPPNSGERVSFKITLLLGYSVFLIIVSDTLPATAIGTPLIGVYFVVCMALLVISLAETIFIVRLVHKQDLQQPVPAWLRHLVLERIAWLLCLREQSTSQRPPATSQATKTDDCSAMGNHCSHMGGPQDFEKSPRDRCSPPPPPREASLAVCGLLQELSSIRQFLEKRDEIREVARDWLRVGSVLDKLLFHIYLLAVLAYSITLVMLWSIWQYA
# Outline: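 Human 5-HT3A stably in human skin epithelial cells, plated 15 000 cells/well 2 days ahead; loaded 1 h at 37 °C with Fluo-4 (8 μM final), washed into HBSS with 20 mM Tris-HEPES, 1 μM atropine, 4 mM Ca2+, pH 7.4. Compound added 2 min, then 5-HT challenge (250 nM final) 2 min; FLIPR calcium read.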
Compound,Ki [1] [nM],Activity [2] [%],Ki [3] [nM],EC50 [4] [nM],Efficacy [5] [%],Activity (CHO),IC50 [6] [nM],IC50 [7] [nM]
Brc1ccc2oc(N3CCN4CCC3CC4)nc2c1,2.15,78,< 17,,,,,
c1cncc(-c2cnc3nc(N4CCN5CCC4CC5)oc3c2)c1,119,,> 5350,430,70,,,
Cc1nc2nc(N3CCN4CCC3CC4)oc2cc1F,15.3,,547,2100,36,,,
c1ccc2oc(N3CCN4CCC3CC4)nc2c1,22.5,183,13,,,,,
O=C(Oc1ccccc1)N1CCN2CCC1CC2,,,3990,,,,,
CCc1cnc2nc(N3CCN4CCC3CC4)oc2c1,22.5,,> 5260,300,53,,,
c1ccc(Oc2ccc3oc(N4CCN5CCC4CC5)nc3n2)cc1,17.3,,6830,380,63,,,
c1ccc(-c2cnc3oc(N4CCN5CCC4CC5)nc3c2)cc1,2.31,,3670,264,69,,,
Cc1ccc2nc(N3CCN4CCC3CC4)oc2c1,17.9,197,< 17,,,,,
c1cc2nc(N3CCN4CCC3CC4)oc2cn1,309,186,162,,,,,
Fc1ccccc1-c1ccc2oc(N3CCN4CCC3CC4)nc2n1,3.45,,> 3770,160,73,Non-toxic,2800,> 7310
Clc1cnc2oc(N3CCN4CCC3CC4)nc2c1,2.59,,,227,62,,,
CC(C)c1ccc2oc(N3CCN4CCC3CC4)nc2n1,9.05,,> 5290,580,68,,,
CCC(C)c1cnc2nc(N3CCN4CCC3CC4)oc2c1 (stereo unspecified),> 1000,,,,,,,
Clc1cnc2nc(N3CCN4CCC3CC4)oc2c1,1,,1370,160,83,,,484
c1cc2oc(N3CCN4CCC3CC4)nc2cn1,312,156,2120,,,,,
c1cnc2oc(N3CCN4CCC3CC4)nc2c1,40.6,182,92,,,,,

Compound,Ki [1] [nM],Activity [2] [%],Ki [3] [nM],EC50 [4] [nM],Efficacy [5] [%],Activity (CHO),IC50 [6] [nM],IC50 [7] [nM]
c1cc2oc(N3CCN4CCC3CC4)nc2nc1N1CCCCC1,67.1,,1140,1900,30,,,
Fc1ccc2oc(N3CCN4CCC3CC4)nc2c1,20.7,315,3.9,,,,,
COc1ccc2oc(N3CCN4CCC3CC4)nc2n1,24.9,,141,1000,56,,,
N#Cc1cnc2nc(N3CCN4CCC3CC4)oc2c1,6.2,,> 5290,510,58,,,
CCc1ccc2oc(N3CCN4CCC3CC4)nc2n1,18.7,,> 5260,100,34,Non-toxic,,3310
c1cc2oc(N3CCN4CCC3CC4)nc2nc1C1CCCC1,5.3,,> 5290,525,54,,,
c1cnc2nc(N3CCN4CCC3CC4)oc2c1,30.3,220,579,,,,,
Fc1cnc2nc(N3CCN4CCC3CC4)oc2c1,17.2,,6200,213,64,Toxic,8700,2480
Cc1ccc2nc(N3CCN4CCC3CC4)oc2n1,88.6,,126,1200,59,,,
c1cc(-c2cnc3nc(N4CCN5CCC4CC5)oc3c2)n[nH]1,23,,> 5260,390,68,,,
c1cc2oc(N3CCN4CCC3CC4)nc2nc1N1CCCC1,1.91,,6340,470,67,,,
c1ncc(-c2cnc3nc(N4CCN5CCC4CC5)oc3c2)cn1,60,,> 7140,,,,,
Cc1cnc2nc(N3CCN4CCC3CC4)oc2c1,6.66,,3390,1020,55,,,
Cc1ccc2oc(N3CCN4CCC3CC4)nc2c1,33.6,287,3.4,,,,,
c1ccc(Oc2cnc3nc(N4CCN5CCC4CC5)oc3c2)cc1,4.16,,1960,620,75,,,
Clc1ccc2oc(N3CCN4CCC3CC4)nc2c1,1.92,122,1.2,,,,,
c1ccc(-c2cnc3nc(N4CCN5CCC4CC5)oc3c2)cc1,7.04,,2120,320,71,,,
